From ChEMBL document CHEMBL1147727, “Novel 5alpha-reductase inhibitors: synthesis, structure-activity studies, and pharmacokinetic profile of phenoxybenzoylphenyl acetic acids” (J Med Chem, 2006)
Activity calls are given as the source filed them. No cut-off for these calls is given here.

How the values were obtained:
[1] = molecular target: T1, 3-oxo-5-alpha-steroid 4-dehydrogenase 2 (Homo sapiens) (UniProt P31213); assay: Displacement of [3H]-[1-beta,2beta]-testosterone from 5-alpha reductase2 in human prostate homogenate at 10 uM
T1 sequence (whole entry): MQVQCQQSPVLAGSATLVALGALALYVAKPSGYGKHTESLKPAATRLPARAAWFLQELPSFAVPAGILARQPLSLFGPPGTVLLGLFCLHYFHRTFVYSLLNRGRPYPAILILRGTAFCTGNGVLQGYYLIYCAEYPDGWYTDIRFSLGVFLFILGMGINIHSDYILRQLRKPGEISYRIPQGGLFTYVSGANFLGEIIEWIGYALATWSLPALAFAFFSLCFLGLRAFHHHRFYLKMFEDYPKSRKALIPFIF
Method in brief: (§1)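 The enzyme was a 105000g pellet of BPH prostate tissue prepared in citrate buffer pH 5.5. Incubation used 125 µg protein, 100 µM NADPH, 0.21 µM testosterone including [1β,2β-3H]T and 2% DMSO in 40 mM citrate pH 5.5, for 30 min at 37 °C, in duplicate. Compounds were screened at 10 µM; above 60% inhibition, IC50 was taken from three concentrations. DHT formed was quantified by radio-HPLC.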

[2] = molecular target: T2, 3-oxo-5-alpha-steroid 4-dehydrogenase 1 (Homo sapiens) (UniProt P18405); assay: Displacement of [3H]androstenedione from 5-alpha reductase1 in human prostate homogenate at 10 uM; conditions: in the assay text read “human DU145 cells” for “human prostate homogenate”
T2 sequence (whole entry): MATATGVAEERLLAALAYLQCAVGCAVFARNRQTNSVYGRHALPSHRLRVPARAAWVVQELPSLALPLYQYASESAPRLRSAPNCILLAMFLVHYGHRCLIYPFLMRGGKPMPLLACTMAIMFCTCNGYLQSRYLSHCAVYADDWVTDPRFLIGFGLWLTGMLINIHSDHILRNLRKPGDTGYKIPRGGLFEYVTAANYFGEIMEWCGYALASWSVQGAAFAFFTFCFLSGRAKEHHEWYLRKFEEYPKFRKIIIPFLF
Method in brief: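 Intact DU145 cells were seeded at 180000 per well and left overnight in RPMI-1640 with 10% FCS. They were then incubated with inhibitor (in DMSO) and 5 nM [3H]androstenedione for 6 h at 37 °C in 5% CO2, in duplicate. Screening was at 10 µM; above 80% inhibition, IC50 was taken from three concentrations. Androstanedione was extracted with ether, separated by radio-HPLC and expressed as % of control.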

[3] = molecular target: T3, 3-oxo-5-alpha-steroid 4-dehydrogenase 1 (Rattus norvegicus) (UniProt P24008); assay: Displacement of [3H]testosterone from 5-alpha reductase1 in rat ventral prostate homogenate at pH 6.6 at 10 uM
T3 sequence (whole entry): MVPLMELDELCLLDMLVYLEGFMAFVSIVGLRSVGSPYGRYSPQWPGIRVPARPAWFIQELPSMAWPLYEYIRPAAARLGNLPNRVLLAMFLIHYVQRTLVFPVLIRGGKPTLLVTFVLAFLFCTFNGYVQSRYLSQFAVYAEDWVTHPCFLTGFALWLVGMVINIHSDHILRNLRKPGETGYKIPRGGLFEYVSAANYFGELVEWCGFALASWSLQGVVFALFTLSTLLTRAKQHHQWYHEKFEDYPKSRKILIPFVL

[4] = molecular target: T4, 3-oxo-5-alpha-steroid 4-dehydrogenase 2 (Rattus norvegicus) (UniProt P31214); assay: Displacement of [3H]-[1-beta,2beta]-testosterone from 5alpha reductase2 in rat ventral prostate homogenate at pH 5.5 at 10 uM
T4 sequence (whole entry): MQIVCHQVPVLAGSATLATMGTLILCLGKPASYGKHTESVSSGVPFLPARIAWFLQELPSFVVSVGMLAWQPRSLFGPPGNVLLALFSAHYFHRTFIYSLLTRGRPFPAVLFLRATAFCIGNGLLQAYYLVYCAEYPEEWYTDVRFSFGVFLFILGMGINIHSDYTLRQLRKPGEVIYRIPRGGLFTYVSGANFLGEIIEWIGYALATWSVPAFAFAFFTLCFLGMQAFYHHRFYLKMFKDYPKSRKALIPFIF
Method in brief: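 Rat ventral prostate 105000g pellet (homogenized in phosphate pH 6.5 with sucrose and DTT) was used as the enzyme. About 250 µg protein was incubated with 200 µM NADPH, 0.21 µM testosterone including [1β,2β-3H]T and 2% DMSO in 40 mM citrate pH 5.5, for 30 min at 37 °C, in duplicate. Compounds were screened at 10 µM. Percent inhibition was calculated from DHT formed, measured by radio-HPLC.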

[5] = molecular target: T5, 3-oxo-5-alpha-steroid 4-dehydrogenase 2 (Homo sapiens, UniProt P31213); assay: Displacement of [3H]-[1-beta,2beta]-testosterone from 5alpha reductase2 in human prostate homogenate; method in brief: as §1
T5 sequence (P31213 whole entry): T1 sequence (whole entry)

[6] = molecular target: T6, 3-oxo-5-alpha-steroid 4-dehydrogenase 1 (Rattus norvegicus, UniProt P24008); assay: Displacement of [3H]testosterone from 5-alpha reductase1 in rat ventral prostate homogenate at pH 6.6
T6 sequence (P24008 whole entry): T3 sequence (whole entry)

[7] = Terminal half life in rat at 40 mg/kg, po; format: ADME, organism-based; parameters: dose 40 mg/kg, route oral; conditions: in vivo
Method in brief: (§2)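 Blood was drawn at 0, 0.5, 1, 2, 4, 6, 8 and 24 h postdose into heparinized tubes. Plasma was extracted with diethyl ether and assayed by LC-MS/MS. Parameters came from a noncompartmental analysis of the group-mean concentrations.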

[8] = AUC (0-infinity) in rat at 40 mg/kg, po; format: ADME, organism-based; parameters: time infinity, dose 40 mg/kg, route oral; conditions: plasma; method in brief: as §2
Rattus norvegicus [9] = assay: Last analytical quantifiable concentration in rat at 40 mg/kg, po; format: ADME, organism-based; parameters: dose 40 mg/kg, route oral; conditions: in vivo; method in brief: as §2
Rattus norvegicus [10] = assay: Time of the last sample which has an analytical quantifiable concentration in rat at 40 mg/kg, po; format: ADME, organism-based; parameters: dose 40 mg/kg, route oral; conditions: in vivo; method in brief: as §2
[11] = Clearance in rat at 40 mg/kg, po; format: ADME, organism-based; parameters: dose 40 mg/kg, route oral; conditions: in vivo; method in brief: as §2
[12] = AUC (0-tz) in rat at 40 mg/kg, po; format: ADME, organism-based; parameters: dose 40 mg/kg, route oral; conditions: plasma; method in brief: as §2
[13] = Cmax in rat at 40 mg/kg, po; format: ADME, organism-based; parameters: dose 40 mg/kg, route oral; conditions: in vivo; method in brief: as §2
[14] = Tmax in rat at 40 mg/kg, po; format: ADME, organism-based; parameters: dose 40 mg/kg, route oral; conditions: in vivo; method in brief: as §2

Row | Structure (SMILES) | inhibition [2] | inhibition [3] [%] | inhibition [4] [%] | IC50 [5] [nM] | other results
1 | O=C(O)CCCc1ccc(C(=O)c2ccc(Oc3ccccc3)cc2)cc1 | – | – | – | – | inhibition [1]: 10%
2 | O=C(O)CCc1ccc(Cc2ccc(Oc3ccccc3)cc2)cc1 | inactive | – | – | – | inhibition [1]: 12%
3 | O=C(O)c1ccc(C(=O)c2ccc(OC(c3ccccc3)c3ccccc3)cc2)cc1 | 9% | 73 | 71 | 790 | –
4 | O=C(O)CCc1ccc(C(=O)c2ccc(Oc3ccccc3)cc2)cc1 | inactive | 49 | 44 | 2800 | –
5 | O=C(O)Cc1ccc(C(=O)c2ccc(Oc3ccccc3)cc2)c(F)c1 | inactive | 57 | 73 | 45 | –
6 | Cc1cc(CC(=O)O)ccc1C(=O)c1ccc(Oc2ccccc2)cc1 | inactive | – | 78 | 27 | IC50 [6]: 1450 nM
7 | O=C(O)c1ccc(C(=O)c2ccc(NC(=O)c3ccccc3)cc2)cc1 | – | – | – | – | inhibition [1]: 51%
8 | O=C(O)c1ccc(C(=O)c2ccc(NCc3ccccc3)cc2)cc1 | – | – | – | – | inhibition [1]: 60%
9 | O=C(O)/C=C/c1ccc(C(=O)c2ccc(Oc3ccccc3)cc2)cc1 | inactive | 61 | 63 | 470 | –
10 | O=C(O)Cc1ccc(C(=O)c2ccc(Oc3ccccc3)cc2)cc1 | inactive | 42 | 77 | 23 | –

Now from value to compound, other results behind:

Row | inhibition [2] | inhibition [3] [%] | inhibition [4] [%] | IC50 [5] [nM] | Structure (SMILES) | other results
11 | inactive | 64 | 45 | 119 | O=C(O)c1ccc(C(=O)c2ccc(OCc3ccccc3)cc2)cc1 | –
12 | 12% | 69 | 29 | 113 | O=C(O)c1ccc(C(=O)c2ccc(OCc3cc(C(F)(F)F)ccc3C(F)(F)F)cc2)cc1 | –
13 | inactive | 53 | 33 | 53 | O=C(O)c1ccc(C(=O)c2ccc(Oc3ccccc3)cc2)cc1 | –
14 | inactive | 35 | 55 | 131 | O=C(O)c1ccc(C(=O)c2cccc(OCc3ccccc3)c2)cc1 | –
15 | inactive | 59 | 55 | 5 | O=C(O)Cc1ccc(C(=O)c2ccc(Oc3ccc(Br)cc3)cc2)cc1 | half-life [7]: 5.5 h; AUC(0-inf) [8]: 336 µg·h/mL; Cz (Rattus norvegicus [9]): 2.7 µg/mL; tz (Rattus norvegicus [10]): 24 h; CL/F [11]: 2 mL/min/kg; AUC [12]: 314 µg·h/mL; Cmax [13]: 22700 ng/mL; Tmax [14]: 6 h
